The subject of assay [1] is Leishmania donovani. Kind of assay: Antipromastigote activity against Leishmania donovani MHOM IN/Dd8 assessed as luciferase activity after 72 hrs. As to conditions: for IC50 / IC90: MHOM IN/Dd8, 72 h. The assay is classed as functional, organism-based. The method in brief:
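Firefly-luciferase-transfected promastigotes kept in medium 199 + 10% FCS, penicillin/streptomycin, G418 selection. Late-log cells seeded 5 × 10^5/well, 72 h with serial dilutions (2.5–50 mg/ml as printed) in DMSO; DMSO dilution controls. Aliquot mixed 1:1 with Steady-Glo, luminescence (RLU). % inhibition = (N−n)/N × 100 vs untreated control; IC50 by probit analysis.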

Assay [2] relates to Leishmania donovani. The assay can be described thus: Antiamastigote activity against Leishmania donovani MHOM IN/Dd8 in mouse J-774A.1 cells by luciferase reporter gene assay after 72 hrs. The note with it: for IC50: Leishmania donovani, MHOM IN/Dd8, J774.A1, 72 h. Format: functional, organism-based, J774.A1. In outline:
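J-774A.1 mouse macrophages seeded 5 × 10^4 cells/well in RPMI-1640 + 10% FCS, 37 °C, CO2; after 24 h infected with stationary-phase luciferase-expressing promastigotes (2.5 × 10^5/well). Test material added in fresh complete medium (2.5–50 mg/ml range as printed), 72 h, 37 °C. Medium removed, PBS plus Steady-Glo, luminescence read. Inhibition vs untreated control RLU; IC50 by probit analysis.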
On the technique in general: Reporter assays use an easily measured gene product as a stand-in for the process of interest.

The IC50 is the concentration at which inhibition is half-maximal. Usually IC90 stands for the point of the concentration-response curve where the effect stands at 90%.

SMILES strings stand for the structures. In brackets after ≈: the same amount, converted by molar mass. Activity calls are given as the source filed them. The calls are words filed in the database; no cut-off is given here.

On to `Cc1occc(=O)c1OCCCCCOc1c(C)n(-c2ccc(F)cc2)ccc1=O`, for which, in the assay on Leishmania donovani [1], the IC50 was 43.6 µg/mL (≈ 105 µM) and the 90% effect concentration (IC90) came to 856 µg/mL (≈ 2070 µM).

With `Cc1c(OCCCCCOc2c(C)n(Cc3ccccc3)ccc2=O)c(=O)ccn1Cc1ccccc1`, in the assay on Leishmania donovani [1], the IC50 was 9.98 µg/mL (≈ 20 µM) and the concentration for an effect of 90% (IC90) is 29.3 µg/mL (≈ 58.7 µM). In the assay with Leishmania donovani [2], the IC90 turned out to be 99.48 µg/mL (≈ 200 µM) and the midpoint of inhibition, the IC50, lay at 13.2 µg/mL (≈ 26.4 µM).

For `Cc1occc(=O)c1OCCCCCOc1c(C)n(-c2ccc(Cl)cc2)ccc1=O`, in the assay on Leishmania donovani [1], the IC50 came to 15.7 µg/mL (≈ 36.5 µM) and the 90% effect concentration (IC90) was 38.7 µg/mL (≈ 90.1 µM).

Regarding `Cc1cccc(C)c1-n1ccc(=O)c(OCCCCCOc2c(C)occc2=O)c1C`, in the assay on Leishmania donovani [1], the concentration for half-maximal inhibition (IC50) amounted to 17.9 µg/mL (≈ 42.2 µM) and the IC90 worked out at 57.9 µg/mL (≈ 137 µM).

In the assay on Leishmania donovani [2], `C[C@@H]1[C@H](O)[C@@H](C)/C=C/C=C/C=C/C=C/C=C/C=C/C=C/[C@H](O[C@@H]2O[C@H](C)[C@@H](O)[C@H](N)[C@@H]2O)C[C@@H]2O[C@](O)(C[C@@H](O)C[C@@H](O)[C@H](O)CC[C@@H](O)C[C@@H](O)CC(=O)O[C@H]1C)C[C@H](O)[C@H]2C(=O)O` [AMPHOTERICIN B] gave a 90% effect concentration (IC90) of 0.1571 µg/mL (≈ 0.17 µM) and an IC50 of 0.00646 µg/mL (≈ 0.00699 µM).

On to `Cc1occc(=O)c1OCCCCCOc1c(C)n(-c2ccc([N+](=O)[O-])cc2)ccc1=O`, for which, in the assay on Leishmania donovani [1], the IC50 was determined as 5.75 µg/mL (≈ 13.1 µM) and the IC90 came out at 20.2 µg/mL (≈ 45.9 µM). In the assay on Leishmania donovani [2], this molecule gave an IC90 of 28.58 µg/mL (≈ 64.9 µM) and an IC50 of 6.15 µg/mL (≈ 14 µM).

In the case of `Cc1occc(=O)c1OCCCCCOc1c(C)n(C2CCCCC2)ccc1=O`, in the assay with Leishmania donovani [1], the IC50 was 4.59 µg/mL (≈ 11.4 µM) and the IC90 turned out to be 10.7 µg/mL (≈ 26.6 µM). In the assay on Leishmania donovani [2], this molecule returned a concentration for an effect of 90% (IC90) of 102.89 µg/mL (≈ 256 µM) and an IC50 of 24 µg/mL (≈ 59.8 µM).

Turning to `CCCCCCCCCCCCCCCCOP(=O)([O-])OCC[N+](C)(C)C` [MILTEFOSINE], in the assay with Leishmania donovani [2], the IC90 was determined as 107.51 µg/mL (≈ 264 µM) and the 50% inhibitory concentration (IC50) was 33.9 µg/mL (≈ 83.2 µM).

Take `Cc1c(OCCCCCOc2c(C)n(C3CCCCC3)ccc2=O)c(=O)ccn1C1CCCCC1`: the results for the IC50 in the assay with Leishmania donovani [1] and in the assay with Leishmania donovani [2] were 4.57 µg/mL (≈ 9.47 µM) and 22.8 µg/mL (≈ 47.2 µM), respectively. The IC90 in the assay with Leishmania donovani [1] amounted to 18.6 µg/mL (≈ 38.6 µM); in the assay on Leishmania donovani [2], 62.23 µg/mL (≈ 129 µM).

Consider `Cc1c(OCCCCCOc2c(C)n(-c3ccc(F)cc3)ccc2=O)c(=O)ccn1-c1ccc(F)cc1`, for which, in the assay with Leishmania donovani [1], the result was inactive.

In the case of `Cc1cccc(-n2ccc(=O)c(OCCCCCOc3c(C)n(-c4cccc(C)c4C)ccc3=O)c2C)c1C`, in the assay with Leishmania donovani [1], the half-inhibitory concentration (IC50) came to 7.37 µg/mL (≈ 14 µM) and the IC90 is 19.1 µg/mL (≈ 36.2 µM). Besides, in the assay on Leishmania donovani [2], the concentration for an effect of 90% (IC90) worked out at 42.3 µg/mL (≈ 80.3 µM) and the half-inhibitory concentration (IC50) was 8.57 µg/mL (≈ 16.3 µM).

Take `Cc1occc(=O)c1OCCCCCOc1c(C)n(Cc2ccccc2)ccc1=O`: in the assay with Leishmania donovani [1], the IC50 is 13.5 µg/mL (≈ 33.1 µM) and the IC90 was 47.9 µg/mL (≈ 117 µM).

For `Cc1occc(=O)c1OCCCCCOc1c(C)occc1=O`, in the assay with Leishmania donovani [1], the IC50 stood at 18.7 µg/mL (≈ 58.3 µM) and the concentration for an effect of 90% (IC90) was 122 µg/mL (≈ 382 µM). For the same molecule, in the assay on Leishmania donovani [2], the 90% effect concentration (IC90) is 112.99 µg/mL (≈ 353 µM) and inhibition was half-maximal at 12.9 µg/mL (≈ 40.2 µM) (IC50).

On to `N=C(N)c1ccc(OCCCCCOc2ccc(C(=N)N)cc2)cc1` [PENTAMIDINE], for which, in the assay on Leishmania donovani [1], the half-inhibitory concentration (IC50) turned out to be 0.58 µg/mL (≈ 1.7 µM) and the IC90 came out at 0.88 µg/mL (≈ 2.58 µM).

For `COc1ccccc1-n1ccc(=O)c(OCCCCCOc2c(C)occc2=O)c1C`, the half-maximal inhibitory concentration (IC50) with Leishmania donovani [1] turned out to be 4.04 µg/mL (≈ 9.5 µM); in the assay with Leishmania donovani [2], 5.32 µg/mL (≈ 12.5 µM). The IC90 came out at 13.3 µg/mL (≈ 31.3 µM) in the assay on Leishmania donovani [1] and 38.08 µg/mL (≈ 89.5 µM) in the assay with Leishmania donovani [2].

Turning to `Cc1c(OCCCCCOc2c(C)n(-c3ccccc3)ccc2=O)c(=O)ccn1-c1ccccc1`, in the assay on Leishmania donovani [1], the concentration for half-maximal inhibition (IC50) came out at 22.7 µg/mL (≈ 48.2 µM) and the 90% effect concentration (IC90) turned out to be 49.8 µg/mL (≈ 106 µM).

In the case of `COc1ccc(-n2ccc(=O)c(OCCCCCOc3c(C)n(-c4ccc(OC)cc4)ccc3=O)c2C)cc1`, in the assay on Leishmania donovani [1], the IC50 worked out at 12.6 µg/mL (≈ 23.7 µM) and the IC90 stood at 43.8 µg/mL (≈ 82.5 µM).

For the molecule `Cc1cccc(C)c1-n1ccc(=O)c(OCCCCCOc2c(C)n(-c3c(C)cccc3C)ccc2=O)c1C`, the values for the half-maximal inhibitory concentration (IC50) in the assay with Leishmania donovani [1] and in the assay with Leishmania donovani [2] were 6.91 µg/mL (≈ 13.1 µM) and 9.64 µg/mL (≈ 18.3 µM), respectively. For the same molecule, the IC90 with Leishmania donovani [1] was found to be 12.5 µg/mL (≈ 23.7 µM); in the assay on Leishmania donovani [2], 48.43 µg/mL (≈ 92 µM).
